PMI act hi M6P – increases human PMI activity with near-saturating mannose 6-phosphate; activation factor at 20 µM; 0.34% of 190,000 active; AID 1216; coupled PMI enzyme assay, resazurin fluorescence, 20 min; hits give high values; 1 = untreated enzyme, 0 = substrate-free blank;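 active = activation factor of 2 or more at 20 µM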
Target sequence (P34949 whole entry, looked up): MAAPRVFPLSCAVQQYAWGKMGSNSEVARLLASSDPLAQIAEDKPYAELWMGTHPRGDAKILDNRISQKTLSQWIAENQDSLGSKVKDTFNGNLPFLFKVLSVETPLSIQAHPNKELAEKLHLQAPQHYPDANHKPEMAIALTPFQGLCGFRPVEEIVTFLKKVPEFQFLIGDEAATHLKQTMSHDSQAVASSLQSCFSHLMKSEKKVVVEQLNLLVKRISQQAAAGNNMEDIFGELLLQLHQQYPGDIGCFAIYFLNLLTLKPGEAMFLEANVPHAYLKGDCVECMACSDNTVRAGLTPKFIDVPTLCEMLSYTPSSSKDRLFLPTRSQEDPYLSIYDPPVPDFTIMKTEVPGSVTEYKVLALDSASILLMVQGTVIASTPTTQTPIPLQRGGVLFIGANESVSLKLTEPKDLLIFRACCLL
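Test system: human phosphomannose isomerase with PGI, G6PDH, diaphorase coupling enzymes; amount: 15 ng/mL PMI; incubation: enzyme reaction with compound 20 min at room temperature; technique: resorufin fluorescence (Ex 544/Em 590 nm) from resazurin via diaphorase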
Diaph act CS – diaphorase activation or chemical reduction counter-screen; Diaphorase/resazurin coupled assay, resorufin fluorescence, 16 min; hits give high values; 1 = vehicle wells, 0 = NADH-free wells; activation factor at 20 µM; 0.005% of 190,000 active;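 active = diaphorase activity raised at least twofold by the compound at 20 µM; inactive = activation factor below 2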
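Material: purified diaphorase enzyme from Clostridium kluyveri; Also added: 0.114 mM NADH and 0.1 mM resazurin, final amounts; Doses: single compound dose of 20 µM, 1% DMSO final; Times: 16 min enzyme reaction, ambient temperature; Detection: resorufin fluorescence, excitation 544 nm, emission 590 nm; Measure: increased resorufin signal from activators or reducing compounds.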
WT yeast gro inh – growth inhibition of WT yeast, mitochondrial fusion screen. 2.1% of 190,000 active. mitochondrial fusion phenotypic screen, WT strain. inhibition, % at 10 µM; in the data active = inhibition above about 58%; tested in S. cerevisiae
PMI act – increases human mannose-6-phosphate isomerase activity. P34949. 0.005% of 190,000 active. activation factor at 20 µM. purified human PMI, coupled resazurin fluorescence, 20 min; hits give high values; 1 = vehicle control, 0 substrate-free wells;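 active = activation factor of 2 or more at 20 µM, relative to plate controls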
Lmaj promast – Leishmania major promastigote growth inhibition | 9% of 200,000 active | AID 1063 | inhibition, % at 10 µM | Leishmania major promastigotes, resazurin fluorescence viability; in the data active = inhibition above about 50%;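 also: promastigotes grown with compound for 44 hours at 28 °C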
Each line names hits and unclear results; the compound was inactive in the other large screens. In the library only some 10% were active in any assay of this set; here they are far more common.

c1ccc(-c2cc3c(ccc4nonc43)nn2)cc1	none
COC(=O)C1=C(C)NC(C)=C(C(=O)OC)C1C(=O)OC(C)C(=O)c1ccccc1 (centres undefined)	none
Cc1ccc(C(=O)NCC(=O)OCC(=O)NC2CCS(=O)(=O)C2)cc1C (centres undefined)	Lmaj promast 52
COc1ccc(COc2cc(-c3cccc(OC)c3)nc3ccc(NC(=O)c4ccccc4)cc23)cc1	Lmaj promast 68
CN(C)S(=O)(=O)Nc1ccc(Oc2ccccc2)cc1	Lmaj promast 82.2
Cc1cc(C)n2nc(SCCOc3ccccc3)nc2n1	none
Cc1ccc(C(C(=O)NC(C)(C)C)N(Cc2cccs2)C(=O)c2csnn2)cc1 (centres undefined)	none (no result: PMI act hi M6P, Diaph act CS, WT yeast gro inh, PMI act)
CC(OCC(O)CN(C)CCOc1ccccc1)c1ccc(Cl)cc1 (centres undefined)	Lmaj promast 99
Cc1ccc2c(c1)CCCN2C(=O)c1cc2ccccc2oc1=O	none
CSCCC(NS(=O)(=O)c1ccc(Cl)cc1)C(=O)OCc1cccc(Cl)c1 (centres undefined)	Lmaj promast 97
O=C(Nc1ccccc1N1CCOCC1)C1CCN(S(=O)(=O)c2ccccc2F)CC1	Lmaj promast 56
CC(C)CCNC(=O)c1ccc(Cl)c(NC(=O)Cc2ccccc2)c1	none
Cc1c(Cl)cccc1Nc1nc(N)nc(CSc2nc3ccccc3s2)n1	WT yeast gro inh 72
COc1ccc(OC)c(N2Cc3ccccc3C2)c1	none
COc1ccc(OC)c(N(CC(=O)Nc2ccc3c(c2)OCO3)S(=O)(=O)c2ccccc2)c1	Lmaj promast 100
Cc1nn(Cc2ccc(Cl)cc2Cl)c(C)c1NC(=O)c1sc2ccccc2c1Cl	none
Cc1ccc(Sc2ccc(CN3CCCCC3)cc2[N+](=O)[O-])cc1	WT yeast gro inh 61.2, Lmaj promast 79.2
COc1cc(NC(=S)N2CCN(c3ccccn3)CC2)c(OC)cc1Cl	none
NC(=O)c1cc(C(=O)c2ccc(Cl)cc2)c[nH]1	none
CCn1nnnc1-c1ccc(OC)c(S(=O)(=O)Nc2ccc(C)c(C)c2)c1	Lmaj promast 98.7
CC1CCCN(CC(O)COCc2ccc3c(c2)OCO3)C1 (centres undefined)	none
CCOc1cc(C2NN=C(c3ccccc3)S2)ccc1OCc1ccccc1Cl (centres undefined)	none
O=C(c1ccc2c(c1)OCO2)C1CCCN(Cc2ccc3nsnc3c2)C1 (centres undefined)	Lmaj promast 91.8
Cc1cc(OCC(O)CN)ccc1Cl (centres undefined)	Lmaj promast 92
CSc1nncc(/C(C)=N\Nc2ccccc2C)n1	PMI act hi M6P 2.2
COc1ccc(-c2[nH]ncc2/C=C(/C#N)C(=O)NC2CCCCC2)cc1	Lmaj promast 66
CSc1cccc(NC(=O)C(C)NS(=O)(=O)c2ccc(F)cc2)c1 (centres undefined)	none
CC12CCC(C(=O)Nc3nc4ccc(Br)cc4s3)(OC1=O)C2(C)C (centres undefined)	WT yeast gro inh 65.8
COC(=O)c1scc(C)c1N/N=C(\C)c1cc(F)c(Cl)cc1F	none
C=CCn1c(C)cc(-c2csc(NCC)n2)c1C	none
S=C(Nc1ccccc1)NC1CCN(Cc2ccccc2)CC1	Lmaj promast 91
Oc1c(C(Nc2cccc(C(F)(F)F)c2)c2ccncc2)ccc2cccnc12 (centres undefined)	Lmaj promast 100
COC(=O)c1ccccc1NC(=S)N(Cc1ccc2c(c1)OCO2)Cc1cc2ccc(C)cc2[nH]c1=O	Lmaj promast 97.4
CC/C(=N/OC(=O)c1cccc(C)c1)C(=O)c1cccs1	none
CC1OC2(OC1C)C(=O)Nc1ccccc12 (centres undefined)	none
COc1ccc2cc(/C(C)=N/NC(=O)c3cc(-c4cccnc4)nc4ccccc34)ccc2c1	none
C=CCNC(=O)/C(C#N)=C/c1cc(Br)ccc1OC	none
CCCn1nc(C(=O)Nc2nc3ccccc3[nH]2)c2ccccc2c1=O	Lmaj promast 93
COc1ccc(/C=N/NC(=O)c2cccc(COCC(F)(F)C(F)F)c2)cc1	none
O=C(C[n+]1cc(-c2ccccc2)n2c1CCC2)OCc1ccccc1	none
CC(=O)c1ccc(OCC(O)CN2CCN(Cc3ccc4c(c3)OCO4)CC2)cc1 (centres undefined)	Lmaj promast 93
Cc1ccc(-c2nc3ccccc3c(=O)n2NC(=O)c2cccs2)cc1	none
